In one series the test system is SK-BR-3. The series can be described thus: Antiproliferative activity against human SKBR3 cells assessed as reduction in cell viability. The class given is functional, cell-based.
The subject of a further series is MCF7. The experiment in a line: Antiproliferative activity against human MCF7 cells assessed as reduction in cell viability. It counts as functional, cell-based.
In series [1] the target is T1, Heat shock protein HSP90 (Homo sapiens, UniProt P07900+P08238). The series can be described thus: Inhibition of HSP90 at C-terminus in human SKBR3 cell lysates assessed as induction of AKT protein degradation at 0.1 to 10 uM after 24 hrs by Western blot analysis. It counts as cell-based. The note with it: SK-BR-3. In short, it runs like this:
(§1)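 SKBr3 breast cancer cells were treated for 24 h and then lysed. Hsp90-dependent client proteins and Hsp70 in the lysates were analysed by Western blot. Geldanamycin at 500 nM served as the reference treatment. Blot images were quantified.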

Series [2] has as its target T1, Heat shock protein HSP90. The experiment in a line: Inhibition of HSP90 at N-terminus in human SKBR3 cell lysates assessed as induction of heat shock response by measuring increase in HSP70 protein level at 0.1 to 10 uM after 24 hrs by Western blot analysis. The following applies: sk-br-3, 24 h. The class given is cell-based. In short, it runs like this:
as §1
A general note: Immunoblotting shows a protein as a band on a membrane.

Series [3] concerns the target T1, Heat shock protein HSP90. The series can be described thus: Inhibition of HSP90 at C-terminus in human SKBR3 cell lysates assessed as induction of Her2 protein degradation at 0.1 to 10 uM after 24 hrs by Western blot analysis. It counts as cell-based. The note with it: SK-BR-3. In short, it runs like this: as §1
Series [4] concerns the target T1, Heat shock protein HSP90. The series can be described thus: Inhibition of HSP90 at C-terminus in human SKBR3 cell lysates assessed as induction of Raf1 protein degradation at 0.1 to 10 uM after 24 hrs by Western blot analysis. The class given is cell-based. The following applies: SK-BR-3. In outline:
as §1

The target of series [5] is T1, Heat shock protein HSP90. The experiment in a line: Inhibition of HSP90 at C-terminus in human SKBR3 cell lysates assessed as induction of CDK4 protein degradation at 0.1 to 10 uM after 24 hrs by Western blot analysis. The class given is cell-based. The following applies: SK-BR-3. In outline: as §1
The target in series [6] is T1, Heat shock protein HSP90. The experiment in a line: Inhibition of HSP90 at C-terminus in human SKBR3 cell lysates at 0.5 to 5 times antiproliferative EC50 after 24 hrs by Western blot analysis. The class given is cell-based. The note with it: SK-BR-3. In short, it runs like this: as §1

Experimental findings from ChEMBL document CHEMBL4622989, “From Bacteria to Cancer: A Benzothiazole-Based DNA Gyrase B Inhibitor Redesigned for Hsp90 C-Terminal Inhibition” (ACS Med Chem Lett, 2020) are described below.

Calls of active or inactive are those of the source. No cut-off for these calls is given here.

For orientation: EC50 means the midpoint of the concentration-response curve. Take `CCOC(=O)C(=O)Nc1ccc2nc(NC(=O)c3cc4cc(CC)ccc4[nH]3)sc2c1`: the values for the EC50 in the series with SK-BR-3 and in the series with MCF7 were 20.6 µM and 25.3 µM, respectively.

`CCOC(=O)C(=O)Nc1ccc2nc(NC(=O)c3ccc4c(c3)OCO4)sc2c1`: the EC50 in the series on SK-BR-3 and in the series with MCF7 was above 50 µM throughout.

Turning to `CCOC(=O)C(=O)Nc1nc2ccc(NC(=O)c3ccccc3)cc2s1`, the EC50 in the series with SK-BR-3 is 9.73 µM; in the series on MCF7, above 50 µM.

For the molecule `CCOC(=O)C(=O)Nc1ccc2nc(NC(=O)c3ccc(OC)cc3)sc2c1`, the EC50 with SK-BR-3 is 10.7 µM; with MCF7, above 50 µM.

With `CCOC(=O)C(=O)Nc1nc2ccc(NC(=O)c3cc(Br)c(Br)[nH]3)cc2s1`, the values for the EC50 in the series with SK-BR-3 and in the series with MCF7 were 3.59 µM and 10.1 µM, respectively.

With `CCOC(=O)C(=O)Nc1nc2ccc(NC(=O)c3cc(Br)c[nH]3)cc2s1`, the EC50 was determined as 27.9 µM in the series on SK-BR-3 and 41.3 µM with MCF7.

With `CC(=O)C(=O)Nc1ccc2nc(NC(=O)c3cc4ccccc4[nH]3)sc2c1`, the EC50 in the series with SK-BR-3 and in the series on MCF7 was above 50 µM in each case.

`CCOC(=O)C(=O)Nc1nc2ccc(NC(=O)c3cc4ccccc4[nH]3)cc2s1`: the results for the EC50 with SK-BR-3 and in the series with MCF7 were 6.94 µM and 11.2 µM, respectively.

On to `Cc1ccc2[nH]c(C(=O)Nc3nc4ccc(NC(=O)C(=O)c5ccccc5)cc4s3)cc2c1`, for which the EC50 in the series with SK-BR-3 and in the series on MCF7 was above 50 µM each time.

Take `CCOC(=O)C(=O)Nc1ccc2nc(NC(=O)c3cc4ccccc4[nH]3)sc2c1`: the EC50 with SK-BR-3 turned out to be 5.41 µM; in the series on MCF7, 8.99 µM.

For the molecule `CCOC(=O)C(=O)Nc1ccc2nc(NC(=O)c3cc4ccc(OC)cc4[nH]3)sc2c1`, the results for the EC50 with SK-BR-3 and with MCF7 were 6.7 µM and above 50 µM, respectively.

On to `CCOC(=O)C(=O)Nc1ccc2nc(NC(=O)c3cc4cc(OC)ccc4[nH]3)sc2c1`, for which the inhibition result on Heat shock protein HSP90 [1], at Heat shock protein HSP90 [3], at Heat shock protein HSP90 [4] and on Heat shock protein HSP90 [5] was “Active” in each case. Further, on Heat shock protein HSP90 [2], the “inhibition (INH)” value is on record as “Not Active”. The EC50 in the series on SK-BR-3 came to 0.86 µM; with MCF7, 7.03 µM.

Take `CCOC(=O)C(=O)Nc1ccc2nc(NC(=O)c3cc(Br)c(Br)[nH]3)sc2c1`: the inhibition entry on Heat shock protein HSP90 [6] was “Active”. In addition, the 50% effective concentration (EC50) in the series with SK-BR-3 was 2.41 µM; in the series on MCF7, above 50 µM.

On to `CC(=O)Nc1nc2ccc(NC(=O)c3cc(Br)c(Br)[nH]3)cc2s1`, for which the EC50 in the series on SK-BR-3 and with MCF7 was above 50 µM in each case.

`CCOC(=O)C(=O)Nc1ccc2nc(NC(=O)c3ncccn3)sc2c1`: the EC50 in the series on SK-BR-3 and with MCF7 was above 50 µM each time.

For `CCOC(=O)C(=O)Nc1ccc2nc(NC(=O)c3cc4cc(C)ccc4[nH]3)sc2c1`, the EC50 stood at 2.81 µM in the series on SK-BR-3 and 10.1 µM in the series on MCF7.

As to `COc1ccc2[nH]c(C(=O)Nc3nc4ccc(NC(=O)C(=O)c5ccccc5)cc4s3)cc2c1`, the EC50 with SK-BR-3 and with MCF7 was above 50 µM in each case.
